bIAP activator – intestinal alkaline phosphatase (bovine) activation; purified bovine IAP, CDP-star luminescence, 30 min; active compounds read high; fold of DMSO-control signal, blank-subtracted; activation factor at 20 µM; 200,000 compounds, 0.17% hits;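 active means activation factor of 2 or more at 20 µM, a signal rise over negative controls twice the positive control's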
mIAP inh – mouse IAP inhibition; purified mouse IAP, CDP-Star luminescence, 30 min; inhibition, % at 10 µM; 330,000 compounds, 0.2% hits;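 active means inhibition of at least 40% at 10 µM in the primary screen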
hIAP activ – human IAP activation. activation factor at 10 µM. purified human IAP, CDP-Star luminescence, 30 min; active compounds read high; 1 = vehicle-only enzyme, 0 = enzyme-free background. 330,000 compounds, 0.16% hits. AID 2524;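 active means activation factor of the enzyme at least 2-fold when tested at 20 µM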
Target sequence (P09923 whole entry, looked up): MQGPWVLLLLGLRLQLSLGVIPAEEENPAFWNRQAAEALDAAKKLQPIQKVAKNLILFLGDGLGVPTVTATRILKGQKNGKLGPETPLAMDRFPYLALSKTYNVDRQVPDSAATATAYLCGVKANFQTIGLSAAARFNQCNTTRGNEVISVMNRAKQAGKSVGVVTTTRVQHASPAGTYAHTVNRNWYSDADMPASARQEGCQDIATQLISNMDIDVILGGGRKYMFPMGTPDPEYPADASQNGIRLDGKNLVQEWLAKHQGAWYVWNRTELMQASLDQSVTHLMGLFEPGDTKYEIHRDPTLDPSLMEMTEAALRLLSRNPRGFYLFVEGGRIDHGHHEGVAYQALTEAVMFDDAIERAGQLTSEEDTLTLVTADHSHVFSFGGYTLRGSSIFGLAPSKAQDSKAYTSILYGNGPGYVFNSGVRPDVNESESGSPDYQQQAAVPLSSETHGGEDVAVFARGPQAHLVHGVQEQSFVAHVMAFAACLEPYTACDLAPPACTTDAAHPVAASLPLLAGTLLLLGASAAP
bIAP inh – blocks bovine intestinal alkaline phosphatase activity; 190,000 tested, under 10 active; inhibition, % at 20 µM; purified bovine IAP, CDP-star luminescence, 30 min;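 active means over 50% inhibition of intestinal alkaline phosphatase at 20 µM in the single-dose screen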
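Incubation: 30 min reaction at room temperature / Material: purified bovine intestinal alkaline phosphatase (IAP) enzyme / Input: enzyme at 1/65,000,000 dilution / Dosing: 20 µM single dose / Signal: CDP-star luminescence signal / Reagent: CDP-star chemiluminescent phosphatase substrate, 30 µM final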
hIAP inh – blocks human intestinal alkaline phosphatase. P09923. 330,000 compounds, 0.12% hits. inhibition, % at 10 µM. purified IAP, CDP-Star luminescence, 30 min;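 active means inhibition reaching a set limit with compound at 10 µM in the primary screen, cut at about 35% in these data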
mIAP act – increases mouse intestinal alkaline phosphatase activity | muIAP, CDP-Star luminescence, 30 min; active compounds read high; 1 = vehicle-only enzyme signal, 0 = enzyme-free wells | AID 2805 | 330,000 compounds, 0.24% hits | activation factor at 10 µM;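 active means activation factor of at least 2 at 20 µM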
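Assay system: mouse IAP enzyme; reagent: chemiluminescent substrate CDP-Star; dosing: test compounds delivered from DMSO solution; schedule: 30 min at room temperature; measured by: luminescence from enzymatic CDP-Star hydrolysis; controls: DMSO-only wells and no-enzyme negative control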
Hits are given with their value. This is a sample that favours compounds with a hit; in the whole collection about 0.77% have one here.

Results for COc1cccc(NC(=O)Nc2cc(NC(=O)Nc3cccc(OC)c3)c(C)nc2C)c1 ?
bIAP activator: inactive; mIAP inh: inactive; hIAP activ: inactive; bIAP inh: inactive; hIAP inh: inactive; mIAP act: 2.03

How did COC(=O)c1ccc2c(=O)n(CCN3CCOCC3)c(SCC(=O)Nc3ccccc3Cl)nc2c1 do in these assays?
mIAP inh: inactive; hIAP activ: inactive; hIAP inh: inactive; mIAP act: inactive

What do the screens show for `O=C(N/N=C\c1ccc([N+](=O)[O-])o1)c1cncc(Br)c1`?
mIAP inh: inactive; hIAP activ: inactive; hIAP inh: inactive; mIAP act: inactive

How did Cc1cc(C)n(C(=O)CCC(=O)NCc2ccccc2)n1 do in these assays?
bIAP activator: inactive; mIAP inh: 56.0; hIAP activ: inactive; bIAP inh: inactive; hIAP inh: inactive; mIAP act: inactive

Results for CS(=O)(=O)NCCSc1cc(C(F)(F)F)nc2ccccc12 ?
mIAP inh: inactive; hIAP activ: inactive; hIAP inh: inactive; mIAP act: inactive

Results for O=C(NCCc1c[nH]c2ccccc12)Nc1cccc2ccccc12 ?
bIAP activator: inactive; mIAP inh: inactive; hIAP activ: inactive; bIAP inh: inactive; hIAP inh: inactive; mIAP act: 2.3

What do the screens show for `COC(=O)c1ccc(NC(=O)Nc2ccc(F)c(Cl)c2)cc1`?
bIAP activator: inactive; mIAP inh: inactive; hIAP activ: inactive; bIAP inh: inactive; hIAP inh: inactive; mIAP act: 2.29

Results for Cc1ccc(NC(=O)C2CC(=O)n3c(nc4ccccc43)N2)cc1 (centres undefined) ?
bIAP activator: inactive; mIAP inh: inactive; hIAP activ: inactive; bIAP inh: inactive; hIAP inh: inactive; mIAP act: inactive

What do the screens show for `COc1cc(/C=C2/CC/C(=C/c3ccc(O)c(OC)c3)C2=O)ccc1O`?
mIAP inh: inactive; hIAP activ: inactive; hIAP inh: inactive; mIAP act: inactive

Results for CCc1nn(CC(=O)NC2CCN(Cc3ccccc3)CC2)c(=O)c2cc3cc(F)ccc3n12 ?
mIAP inh: inactive; hIAP activ: inactive; hIAP inh: inactive; mIAP act: inactive

What do the screens show for `COc1ccc(NC(=O)N(C)C[C@H]2Oc3ccc(NC(=O)NC4CCCCC4)cc3C(=O)N([C@H](C)CO)C[C@@H]2C)cc1`?
mIAP inh: inactive; hIAP activ: inactive; hIAP inh: inactive; mIAP act: 2.1

What do the screens show for `COc1ccc(CCNC(=S)NCc2ccc(Cl)c(Cl)c2)cc1OC`?
bIAP activator: inactive; mIAP inh: inactive; hIAP activ: inactive; bIAP inh: inactive; hIAP inh: inactive; mIAP act: 2.04

How did O=S(=O)(c1ccc2c(c1)C(O)c1ccccc1CC2)C(F)(F)F (centres undefined) do in these assays?
mIAP inh: inactive; hIAP activ: inactive; hIAP inh: inactive; mIAP act: inactive

What do the screens show for `CCN(CC(=O)NCc1ccc(F)cc1)Cc1nc2ccccc2c(=O)[nH]1`?
bIAP activator: 2; mIAP inh: inactive; hIAP activ: inactive; bIAP inh: inactive; hIAP inh: inactive; mIAP act: inactive

Results for Cn1cccc1C(=O)NC(=O)COC(=O)CCNS(=O)(=O)c1ccc(Cl)cc1 ?
mIAP inh: inactive; hIAP activ: inactive; hIAP inh: inactive; mIAP act: inactive

How did COc1cc(CNCc2ccccn2)ccc1OCc1ccc(Cl)c(Cl)c1 do in these assays?
bIAP activator: 2.4; mIAP inh: inactive; hIAP activ: inactive; bIAP inh: inactive; hIAP inh: inactive; mIAP act: inactive

How did C=CCN1C2CCCC1CC(NC(=O)Nc1cc(C)cc(C)c1)C2 (centres undefined) do in these assays?
bIAP activator: 2; mIAP inh: inactive; hIAP activ: inactive; bIAP inh: inactive; hIAP inh: inactive; mIAP act: inactive

How did Cc1cc([N+](=O)[O-])nn1CC(=O)Nc1ccc(F)cc1 do in these assays?
bIAP activator: inactive; mIAP inh: inactive; hIAP activ: inactive; bIAP inh: inactive; hIAP inh: inactive; mIAP act: inactive

How did S=c1[nH]nc(COc2ccccc2)n1/N=C/C=C/c1ccccc1 do in these assays?
bIAP activator: inactive; mIAP inh: inactive; hIAP activ: inactive; bIAP inh: inactive; hIAP inh: inactive; mIAP act: inactive

What do the screens show for `COc1cc(NC(=O)C2CCN(S(=O)(=O)c3ccc(Cl)cc3)CC2)ccc1-n1cnnn1`?
bIAP activator: inactive; mIAP inh: inactive; hIAP activ: inactive; bIAP inh: inactive; hIAP inh: inactive; mIAP act: 2.31

What do the screens show for `CN(C)/C=C/C(=O)c1ccc([N+](=O)[O-])c(CS(=O)(=O)c2ccc(Cl)cc2)c1`?
mIAP inh: inactive; hIAP activ: inactive; hIAP inh: inactive; mIAP act: inactive

How did Cc1c(Cl)cccc1NC(=O)CCC(=O)N/N=C/c1ccc[nH]1 do in these assays?
bIAP activator: inactive; mIAP inh: 51; hIAP activ: inactive; bIAP inh: inactive; hIAP inh: inactive; mIAP act: inactive

Results for COc1ccc(OC)c(C2CC(=O)N3CN(c4ccccc4)CSC3=C2C#N)c1 (centres undefined) ?
bIAP activator: inactive; mIAP inh: inactive; hIAP activ: inactive; bIAP inh: inactive; hIAP inh: inactive; mIAP act: inactive

Results for O=C(O)c1ccc(CS(=O)c2cccc(C(F)(F)F)c2)o1 (centres undefined) ?
bIAP activator: 3.2; mIAP inh: inactive; hIAP activ: inactive; bIAP inh: inactive; hIAP inh: inactive; mIAP act: inactive

How did O=C(NCC1CC1)Nc1ccc(Cl)cc1 do in these assays?
mIAP inh: inactive; hIAP activ: inactive; hIAP inh: inactive; mIAP act: inactive

Results for COc1cccc(CNS(=O)(=O)c2cccc(S(=O)(=O)N3CCOCC3)c2)c1 ?
bIAP activator: inactive; mIAP inh: inactive; hIAP activ: inactive; bIAP inh: inactive; hIAP inh: inactive; mIAP act: inactive

How did O=C(O)c1cc(O)c2c(c1)C(=O)c1cc(O)cc(O)c1C2=O do in these assays?
bIAP activator: inactive; mIAP inh: 40.1; hIAP activ: inactive; bIAP inh: inactive; hIAP inh: inactive; mIAP act: inactive

What do the screens show for `COc1ccccc1NC(=O)CN1CCN(C2c3ccccc3-c3ccccc32)CC1`?
bIAP activator: 2; mIAP inh: inactive; hIAP activ: inactive; bIAP inh: inactive; hIAP inh: inactive; mIAP act: inactive

How did Cc1ccc(S(=O)(=O)/N=C2/NC(=O)/C(=C/c3ccc(Br)o3)S2)cc1 do in these assays?
bIAP activator: inactive; mIAP inh: inactive; hIAP activ: inactive; bIAP inh: inactive; hIAP inh: inactive; mIAP act: inactive

What do the screens show for `CC1(NC(=O)Nc2cccc(Br)c2)CCS(=O)(=O)C1` (centres undefined)?
mIAP inh: inactive; hIAP activ: inactive; hIAP inh: inactive; mIAP act: inactive

How did CCOC(=O)C1CCN(C(=O)c2ccc(OCC(=O)Nc3ccc(OCC)cc3)c(OC)c2)CC1 do in these assays?
mIAP inh: inactive; hIAP activ: inactive; hIAP inh: inactive; mIAP act: inactive

Screening results: PubChem, Sanford-Burnham Center for Chemical Genomics
